The source of these data is ChEMBL document CHEMBL2203053, “DNA binding acridine-thiazolidinone agents affecting intracellular glutathione” (Bioorg Med Chem, 2012).

Structures are written as SMILES. Active and inactive are the calls of the source. The rule behind the calls is not given here.

The subject of data set [1] is Nucleic Acid. Nature of the data set: Binding affinity to calf thymus DNA assessed as bathochromic shift at 25 uM by UV-visible spectrophotometry. In kind it is nucleic-acid assay. Conditions: Bos taurus. In outline:
(§1)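 Absorption spectra were taken in 0.01 M Tris buffer, pH 7.4. Compounds were diluted from DMSO stock to a final 25 µM. Sonicated calf thymus DNA in TE buffer was added at 0–30 µM bp, with concentration set by A260. Shift of λmax (free vs bound) and % hypochromicity were recorded.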

For data set [2], the system named is L1210. Nature of the data set: Cytotoxicity against mouse L1210 cells after 48 hrs by MTT assay. In kind it is functional, cell-based. The note with it: L1210, 48 h. In outline: (§2)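 HL-60, L1210 and A2780 cells were grown in RPMI 1640 with 10% FBS, penicillin and streptomycin at 37 °C, 5% CO₂; HL-60 and A2780 medium also had 2 mM glutamine. Cells were exposed to 0–30 µM for 48 or 72 h. Viability was read by MTT microculture tetrazolium assay and IC50 was determined.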
For orientation: Formazan colour is commonly taken as a measure of viable cells.

Data set [3] relates to A2780. Nature of the data set: Drug uptake in human A2780 cells at 5 uM after 4 hrs by Hoechst staining based fluorescence microscopy. The note with it: a2780, 4 h. It counts as ADME, cell-based.
For data set [4], the system named is HL-60. Nature of the data set: Decrease in intracellular glutathione level in human HL60 cells at 2 uM after 2 hrs by spectrophotometric analysis. It counts as functional, cell-based.
Data set [5] deals with HL-60. Nature of the data set: Cytotoxicity against human HL60 cells after 72 hrs using trypan blue exclusion staining by DCC method. It counts as functional, cell-based. The note with it: HL-60, 72 h. In outline:
(§3)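 For trypan blue dye-exclusion direct cell counting, HL-60 cells were seeded at 1 × 10⁵ cells/mL. Compound at 0–10 µM, or 1% DMSO control, was added after 24 h. Viable counts were taken after 24, 48 and 72 h. IC50 (50% inhibition of viability) came from growth curves, as mean ± S.D., n = 3.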

The subject of data set [6] is HL-60. As to the kind of experiment: Decrease in intracellular glutathione level in human HL60 cells at 2 uM after 24 hrs by spectrophotometric analysis. In kind it is functional, cell-based.
Data set [7] deals with Nucleic Acid. As to the kind of experiment: Binding affinity to calf thymus DNA assessed as melting temperature at 5 uM at pH 7.1 by thermal denaturation assay. In kind it is nucleic-acid assay. Conditions: Bos taurus.
The subject of data set [8] is A2780. As to the kind of experiment: Cytotoxicity against human A2780 cells after 48 hrs by MTT assay. It counts as functional, cell-based. Conditions: A2780, 48 h. In outline: as §2
The subject of data set [9] is HL-60. As to the kind of experiment: Cytotoxicity against human HL60 cells after 72 hrs by MTT assay. In kind it is functional, cell-based. The note with it: HL-60, 72 h. In outline:
as §2

The test system of data set [10] is HL-60. As to the kind of experiment: Cytotoxicity against human HL60 cells after 48 hrs using trypan blue exclusion staining by DCC method. It counts as functional, cell-based. The note with it: HL-60, 48 h. In outline: as §3
Data set [11] deals with A2780. Nature of the data set: Cytotoxicity against human A2780 cells after 72 hrs by MTT assay. It counts as functional, cell-based. Conditions: A2780, 72 h. In outline:
as §2

Data set [12] concerns HL-60. Nature of the data set: Drug uptake in human HL60 cells at 5 uM after 4 hrs by Hoechst staining based fluorescence microscopy. Conditions: hl-60, 4 h. In kind it is ADME, cell-based. In outline:
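HL-60 cells were exposed to 5 µM for 4 h at 37 °C, 5% CO₂, then washed in PBS. Intrinsic blue fluorescence was viewed by optical and fluorescence microscopy. Untreated control cells were stained with Hoechst 33342 (10 µM, 10 min).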

For data set [13], the system named is Nucleic Acid. Nature of the data set: Ratio of acridine orange K to compound K for calf thymus DNA by spectrofluorimetry based McGhee von Hippel method. In kind it is nucleic-acid assay. Conditions: Bos taurus.
Data set [14] deals with HL-60. Nature of the data set: Cytotoxicity against BSO pretreated human HL60 cells assessed as cell viability at 1.5 uM treated 6 hrs after BSO addition measured after 48 hrs by trypan blue exclusion assay. In kind it is functional, cell-based. In outline: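 HL-60 cells were pretreated 6 h with L-buthionine-sulfoximine (10 µM), then exposed to 1.5, 3.0 or 1.0 µM compound for 48 h. Viable cells were counted by trypan blue staining and expressed as percentage of all cells.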

The test system of data set [15] is Nucleic Acid. Nature of the data set: Binding affinity to calf thymus DNA assessed as binding constant by spectrofluorimetry based McGhee von Hippel method. In kind it is nucleic-acid assay. The note with it: Bos taurus. In outline:
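Fluorescence titration used compound at 26.7 µM in 0.01 M Tris buffer (pH 7.4, 24 °C). ctDNA was added stepwise from 0 to 32 µM bp at 2 µM intervals until spectra stopped changing. Excitation was 384 nm and emission was read at 410–470 nm. Binding constant K was derived by the McGhee–von Hippel method from Scatchard plot data.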

The test system of data set [16] is Nucleic Acid. Nature of the data set: Binding affinity to calf thymus DNA assessed as hypochromicity at 25 uM by UV-visible spectrophotometry. The note with it: Bos taurus. It counts as nucleic-acid assay. In outline: as §1
For data set [17], the system named is Nucleic Acid. As to the kind of experiment: Ratio of proflavine K to compound K for calf thymus DNA by spectrofluorimetry based McGhee von Hippel method. In kind it is nucleic-acid assay. Conditions: Bos taurus.
Data set [18] has as its system HL-60. As to the kind of experiment: Induction of necrosis in human HL60 cells assessed as cell shrinking at 5 uM after 24 hrs by propidium iodide staining based fluorescence microscopy. In kind it is functional.
In data set [19] the test system is Nucleic Acid. Nature of the data set: Ratio of daunomycin K to compound K for calf thymus DNA by spectrofluorimetry based McGhee von Hippel method. In kind it is nucleic-acid assay. The note with it: Bos taurus.
Data set [20] concerns HL-60. Nature of the data set: Cytotoxicity against human HL60 cells after 48 hrs by MTT assay. In kind it is functional, cell-based. Conditions: HL-60, 48 h. In outline: as §2
Data set [21] relates to L1210. Nature of the data set: Cytotoxicity against mouse L1210 cells after 72 hrs by MTT assay. The note with it: L1210, 72 h. It counts as functional, cell-based. In outline:
as §2

Regarding `CCC(C)N1C(=O)/C(=C/C(=O)OC)S/C1=N\c1c2ccccc2nc2ccccc12` (stereo unspecified), the outcome in the data set with Nucleic Acid [1], in the data set on HL-60 [4], in the data set with HL-60 [6], in the data set with HL-60 [14] and in the data set with HL-60 [18] was Active. For the same molecule, the IC50 in the data set with L1210 [2] came to 3.3 µM; in the data set on HL-60 [5], 1.7 µM; in the data set on A2780 [8] it was 20.8 µM; in the data set with HL-60 [9], 2.1 µM; with HL-60 [10], 2 µM; in the data set with A2780 [11], 12.6 µM. The IC50 worked out at 3.4 µM in the data set with HL-60 [20] and 7.5 µM in the data set on L1210 [21]. The Drug uptake result in the data set on A2780 [3] and in the data set with HL-60 [12] was “Active” in each case. The Tm with Nucleic Acid [7] is 75 °C. Also, the Ratio with Nucleic Acid [13], in the data set with Nucleic Acid [17] and in the data set on Nucleic Acid [19] was 10 throughout. Moreover, the K in the data set on Nucleic Acid [15] amounted to 2.21 ×10⁶ /M. Further, the Activity in the data set with Nucleic Acid [16] was found to be 26.3%.

Broadly, the IC50 is the concentration at which inhibition is half-maximal. For orientation: Tm means the temperature at which the thermal transition is half complete.
